Where two headings read alike, the source gives them in different places.

The values below come from PMC6996566 (ChemistryOpen, 2019).

Type in all cases: cell-based, human
Assay [1] deals with A2780. Briefly: In vitro anti‐proliferative assay. To be noted: read-out: A2780 (IC50); MTT, 48 h treatment; mean of triplicate determinations. Summed up: (§1)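 MTT assay: 5×10³ cells per well settled 24 h, then exposed to a concentration series of test compound or DMSO for 48 h. Medium replaced with fresh medium containing 10% MTT (5 mg/mL in PBS) for 4 h at 37 °C. Formazan dissolved in DMSO, absorbance read at 570 nm. Inhibition % = (OD DMSO − OD compound)/(OD DMSO − OD blank)×100, giving IC50.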

In assay [2] the test system is HUVEC. Briefly: In vitro anti‐proliferative assay. Summed up:
as §1

For assay [3], the system named is Hela. Briefly: In vitro anti‐proliferative assay. To be noted: read-out: Hela (IC50); MTT, 48 h treatment; mean of triplicate determinations. Summed up: as §1
The subject of assay [4] is A2780 cells. In words: Nitrite measurement in vitro. The note with it: 100 μM compound, 150 min, Griess reagent. Summed up: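 A2780 cells (1×10⁷ per 10 cm dish) were exposed to 100 μM test compound for 150 min, then harvested and lysed in RIPA buffer for 30 min on ice. Lysates were mixed with Griess reagent for 30 min in the dark and read at 540 nm. Nitrite was quantified against a sodium nitrite standard curve, with diluent-treated cells as background. Mean ± SD of three independent experiments.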

Regarding “3‐Phenylsulfonyl‐4‐hydroxylethoxyl‐1,2,5‐oxadiazole 2‐Oxide [compound 21]”, the half-inhibitory concentration (IC50) in assay [1] worked out at 1.92 µM; in assay [2] (read-out: HUVEC (IC50), MTT, 48 h treatment, mean of triplicate determinations), 1.48 µM; in assay [3], 3.05 µM.

Consider `COc1cc2c(cc1O)CC[C@@H]1[C@@H]2CC[C@]2(C)[C@@H](O)CC[C@@H]12` [compound 3, 2‐methoxyestradiol], for which the IC50 in assay [2] (Homo sapiens, HUVEC, 48 h, read-out: HUVEC (IC50, μM)) was 1.35 µM. The “intracellular NO production, presented as nitrite in the cell lysates” value in assay [4] is on record as “hardly detected”.
